{"source": "paper PMC2843818", "about": "(Bioorganic & medicinal chemistry letters, 2010)", "key": {"[1]": {"target": "T1, hS1P1 (Homo sapiens, UniProt P21453)", "T1 sequence (P21453 whole entry)": "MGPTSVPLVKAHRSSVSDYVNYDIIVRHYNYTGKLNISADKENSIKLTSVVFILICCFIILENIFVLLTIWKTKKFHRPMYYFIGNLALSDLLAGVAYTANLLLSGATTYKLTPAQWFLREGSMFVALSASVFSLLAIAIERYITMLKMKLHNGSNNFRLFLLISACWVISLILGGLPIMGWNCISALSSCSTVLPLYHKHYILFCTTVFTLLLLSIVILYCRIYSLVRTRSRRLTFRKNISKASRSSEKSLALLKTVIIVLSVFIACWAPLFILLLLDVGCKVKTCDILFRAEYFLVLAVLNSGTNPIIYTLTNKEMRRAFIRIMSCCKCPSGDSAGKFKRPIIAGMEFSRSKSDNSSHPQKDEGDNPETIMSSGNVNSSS", "assay": "Calcium mobilization Gq assay, S1P1", "type": "cell-based", "conditions": "for EC50 S1P1: calcium mobilization Gq assay, whole cell"}, "[2]": {"target": "T1, hS1P1", "assay": "Calcium mobilization Gi assay, S1P1", "type": "cell-based", "conditions": "for EC50 S1P1: calcium mobilization Gi assay, whole cell"}, "[3]": {"target": "human S1P3 (Homo sapiens, UniProt Q99500)", "sequence (Q99500 whole entry)": "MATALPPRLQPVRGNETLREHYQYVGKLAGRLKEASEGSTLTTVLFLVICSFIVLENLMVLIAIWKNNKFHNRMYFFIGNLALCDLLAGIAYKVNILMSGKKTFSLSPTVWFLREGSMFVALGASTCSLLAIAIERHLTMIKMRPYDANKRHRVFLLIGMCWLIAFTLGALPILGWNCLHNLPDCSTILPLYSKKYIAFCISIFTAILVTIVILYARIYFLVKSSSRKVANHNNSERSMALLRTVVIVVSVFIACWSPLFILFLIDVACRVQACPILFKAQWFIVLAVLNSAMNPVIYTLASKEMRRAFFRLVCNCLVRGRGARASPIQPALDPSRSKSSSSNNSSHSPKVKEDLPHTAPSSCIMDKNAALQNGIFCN", "assay": "Calcium mobilization Gi assay, S1P3", "type": "cell-based", "conditions": "for EC50 S1P3: calcium mobilization Gi assay, whole cell"}, "[4]": {"system": "lymphopenia", "assay": "Mouse lymphopenia", "type": "in vivo", "conditions": "for duration of sustained lymphopenia: mouse PK/PD study", "in_short": "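Mouse PK/PD study with single doses of test compound at 1 or 2 mg/kg. Lymphopenia was followed over time to find how long it lasted. Pharmacokinetics were measured in parallel: oral bioavailability, half-life, clearance, volume, and percent in vivo phosphorylation.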"}}}
{"smiles": "CCCCCCCCc1ccc2c(c1)CC[C@@H]([C@@](C)(N)COP(=O)(O)O)C2", "note": "[(2R, 2’R)-6]", "values": [{"measurement": "EC50 S1P1", "setting": "[1]", "result": "very active"}]}
{"smiles": "CCCCCCCCc1ccc2c(c1)CC[C@@H]([C@](C)(N)COP(=O)(O)O)C2", "note": "[(2S, 2’R)-6]", "values": [{"measurement": "S1P1/S1P3 selectivity", "setting": "[2]; Gi assay", "result": "great S1P1/S1P3 selectivity"}, {"measurement": "EC50 S1P1", "setting": "[2]", "result": "significantly less active"}, {"measurement": "EC50 S1P3", "setting": "[3]", "result": "no activity"}]}
{"smiles": "CCCCCCCCc1ccc(CC[C@@](N)(CO)COP(=O)(O)O)cc1", "note": "[(R)-FTY720-P, reference compound]", "values": [{"measurement": "EC50 S1P3", "setting": "[3]", "result": "not active"}, {"measurement": "EC50 S1P1", "setting": "[1]", "result": "not active"}]}
{"smiles": "CCCCCCCCc1ccc2c(c1)CC[C@H]([C@@](C)(N)CO)C2", "note": "[(2R, 2’S)-5, (−)-(R)-2-amino-2-((S)-6-octyl-1,2,3,4-tetrahydronaphthalen-2-yl) propan-1-ol]", "values": [{"measurement": "duration of sustained lymphopenia", "setting": "[4]; 1 mg/kg dose", "result": "one-week"}]}
{"smiles": "CCCCCCCCc1ccc2c(c1)CC[C@H]([C@](C)(N)CO)C2", "note": "[(2S, 2’S)-5]", "values": [{"measurement": "Mouse Lymphopenia ED50", "setting": "[4]", "result": "not active"}]}
{"smiles": "CCCCCCCCc1ccc2c(c1)CC[C@@H]([C@](C)(N)CO)C2", "note": "[(2S, 2’R)-5]", "values": [{"measurement": "ED50", "setting": "[4]; Mus musculus, read-out: Mouse Lymphopenia ED50", "result": "> 5", "unit": "mg/kg"}, {"measurement": "Mouse Lymphopenia ED50", "setting": "[4]", "result": "not active"}]}
{"smiles": "CCCCCCCCc1ccc2c(c1)CC[C@@H](C(N)(CO)COP(=O)(O)O)C2", "note": "(single isomer, unassigned) [(2’R)-3-P isomer 1]", "values": [{"measurement": "fold less potent at S1P1 than (S)-FTY720-P", "setting": "[2]; Gi assay", "result": 6, "unit": "fold"}, {"measurement": "fold less potent at S1P3 than (S)-FTY720-P", "setting": "[3]; Gi assay", "result": 2, "unit": "fold"}]}
{"smiles": "CCCCCCCCc1ccc2c(c1)CC[C@@H](C(N)(CO)COP(=O)(O)O)C2", "note": "(single isomer, unassigned) [(2’R)-3-P isomer 2]", "values": [{"measurement": "EC50 S1P3", "setting": "[3]", "result": "not active"}]}
{"smiles": "CCCCCCCCc1ccc2c(c1)CC[C@@H](C(N)(CO)CO)C2", "note": "[(2’R)-3]", "values": [{"measurement": "duration of sustained lymphopenia", "setting": "[4]; 2 mg/kg dose", "result": 72, "unit": "h"}]}
{"smiles": "CCCCCCCCc1ccc2c(c1)CC[C@H]([C@@](C)(N)COP(=O)(O)O)C2", "note": "[(2R, 2’S)-6]", "values": [{"measurement": "selectivity of S1P1 over S1P3", "setting": "[1]; Gq assay, compared to FTY720", "result": "moderate selectivity"}, {"measurement": "EC50 S1P1", "setting": "[1]", "result": "very active"}]}
{"smiles": "CCCCCCCCc1ccc2c(c1)CC[C@H]([C@](C)(N)COP(=O)(O)O)C2", "note": "[(2S, 2’S)-6]", "values": [{"measurement": "S1P1/S1P3 selectivity", "setting": "[2]; Gi assay", "result": "great S1P1/S1P3 selectivity"}, {"measurement": "EC50 S1P1", "setting": "[2]", "result": "significantly less active"}, {"measurement": "EC50 S1P3", "setting": "[3]", "result": "no activity"}, {"measurement": "EC50 S1P1", "setting": "[1]", "result": "not active"}]}
